Measurements reported in ChEMBL document CHEMBL1240524, “A focused library of protein tyrosine phosphatase inhibitors” (J Med Chem, 2010).
pIC50: −log10 of the molar value.

How the values were obtained:
[1] = biological target: Secreted effector protein (Yersinia pestis, UniProt O68720); test: Inhibition of Yersinia pestis YOpH
Method in brief: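 Phosphatase activity was read at 25 °C with p-NPP at its Km (1.7 mM). The buffer was 50 mM 3,3-dimethylglutarate pH 7.0 with 50 mM NaCl, 1 mM EDTA and 10% DMSO. Initial rates came from hydrolysis at 420 nm, 30 to 150 s after mixing. Percent inhibition was measured and IC50 values were calculated from it.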

[2] = Selectivity ratio of IC50 for TCPTP to IC50 for PTP1B
[3] = biological target: T1, Tyrosine-protein phosphatase non-receptor type 1 (Homo sapiens, UniProt P18031); test: Inhibition of PTP1B
T1 sequence (P18031 whole entry): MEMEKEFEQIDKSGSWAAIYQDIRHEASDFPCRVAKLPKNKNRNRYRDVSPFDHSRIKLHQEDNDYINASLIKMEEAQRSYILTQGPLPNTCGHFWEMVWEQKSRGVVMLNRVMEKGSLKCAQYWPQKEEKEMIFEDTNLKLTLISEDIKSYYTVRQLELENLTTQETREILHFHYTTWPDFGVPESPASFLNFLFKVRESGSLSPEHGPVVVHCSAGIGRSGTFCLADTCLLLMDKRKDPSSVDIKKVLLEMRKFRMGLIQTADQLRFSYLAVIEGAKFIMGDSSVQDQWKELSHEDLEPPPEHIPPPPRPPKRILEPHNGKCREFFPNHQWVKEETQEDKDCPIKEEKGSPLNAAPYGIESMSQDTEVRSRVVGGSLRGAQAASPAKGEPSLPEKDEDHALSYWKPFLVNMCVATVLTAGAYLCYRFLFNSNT
Method in brief: (§1)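 Medium: 10% DMSO, 1 mM EDTA, 50 mM NaCl, 50 mM 3,3-dimethylglutarate, pH 7.0. Initial rates taken as absorbance at 420 nm from 30 to 150 s after mixing. IC50 derived from percent inhibition.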

[4] = biological target: T2, Tyrosine-protein phosphatase non-receptor type 2 (Homo sapiens, UniProt P17706); test: Inhibition of TCPTP; method in brief: as §1
T2 sequence (P17706 whole entry): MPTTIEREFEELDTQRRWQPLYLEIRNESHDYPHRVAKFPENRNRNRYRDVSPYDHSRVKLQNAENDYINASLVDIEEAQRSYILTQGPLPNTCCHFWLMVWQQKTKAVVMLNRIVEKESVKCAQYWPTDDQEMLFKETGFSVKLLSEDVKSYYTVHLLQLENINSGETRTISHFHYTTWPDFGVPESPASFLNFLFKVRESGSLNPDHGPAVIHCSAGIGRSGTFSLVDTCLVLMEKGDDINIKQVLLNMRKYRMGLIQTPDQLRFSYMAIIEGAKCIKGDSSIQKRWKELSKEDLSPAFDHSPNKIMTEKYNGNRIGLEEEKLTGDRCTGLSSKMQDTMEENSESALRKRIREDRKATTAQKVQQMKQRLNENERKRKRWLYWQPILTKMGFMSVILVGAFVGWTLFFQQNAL

[5] = biological target: T3, Tyrosine-protein phosphatase non-receptor type 7 (Homo sapiens, UniProt P35236); test: Inhibition of HePTP
T3 sequence (P35236 whole entry): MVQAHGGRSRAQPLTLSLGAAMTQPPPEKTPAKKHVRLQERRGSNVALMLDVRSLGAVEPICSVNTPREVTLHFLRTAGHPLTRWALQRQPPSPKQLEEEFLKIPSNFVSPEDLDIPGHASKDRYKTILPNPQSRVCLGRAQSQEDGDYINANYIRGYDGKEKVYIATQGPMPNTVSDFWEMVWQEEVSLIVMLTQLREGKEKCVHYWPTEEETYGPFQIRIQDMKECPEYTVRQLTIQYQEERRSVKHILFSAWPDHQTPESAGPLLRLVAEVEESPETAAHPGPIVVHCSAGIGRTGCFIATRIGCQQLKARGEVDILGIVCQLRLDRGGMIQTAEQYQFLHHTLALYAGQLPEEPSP
Method in brief: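 HePTP assayed with 4-methylumbelliferyl phosphate at 174 μM (its measured Km) at 25 °C in 10% DMSO, 1 mM EDTA, 50 mM NaCl, 50 mM 3,3-dimethylglutarate, pH 7.0. Initial rates read as fluorescence (ex 340, em 460 nm) from 0 to 150 s after mixing. IC50 derived from percent inhibition.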

Sequence of Secreted effector protein (O68720 whole entry): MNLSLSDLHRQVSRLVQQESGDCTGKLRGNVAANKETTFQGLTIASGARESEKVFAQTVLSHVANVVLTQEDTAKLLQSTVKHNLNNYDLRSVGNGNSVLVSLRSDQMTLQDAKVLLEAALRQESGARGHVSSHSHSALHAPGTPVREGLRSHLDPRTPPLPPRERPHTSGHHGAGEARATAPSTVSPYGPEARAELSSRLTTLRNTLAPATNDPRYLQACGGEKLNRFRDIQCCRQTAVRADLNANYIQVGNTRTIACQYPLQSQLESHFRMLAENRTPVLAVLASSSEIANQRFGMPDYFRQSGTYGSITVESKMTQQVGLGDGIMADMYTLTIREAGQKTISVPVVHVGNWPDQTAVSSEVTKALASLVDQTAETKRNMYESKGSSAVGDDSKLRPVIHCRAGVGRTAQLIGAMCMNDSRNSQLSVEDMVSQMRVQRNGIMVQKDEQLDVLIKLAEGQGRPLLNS

Row | Structure (SMILES) | pIC50 [1] | Ratio IC50 [2] | pIC50 [3] | pIC50 [4] | pIC50 [5]
1 | N#Cc1ccc(Oc2ccc(NC(=O)c3cc(COc4ccc(C(=O)C(=O)O)cc4)ccc3COc3ccc(C(=O)C(=O)O)cc3)cc2)cc1 | 5.89 |  |  |  | 
2 | Cc1ccc(Oc2ccc(NC(=O)c3cc(COc4ccc(C(=O)C(=O)O)cc4)ccc3COc3ccc(C(=O)C(=O)O)cc3)cc2)cc1 | 6.72 |  |  |  | 
3 | O=C(O)C(=O)c1ccc(OCc2ccc(COc3ccc(C(=O)C(=O)O)cc3)c(C(=O)Nc3ccc(Oc4ccc(Cl)c(Cl)c4)cc3)c2)cc1 | 6.68 |  |  |  | 
4 | CSc1ccc(Oc2ccc(NC(=O)c3cc(COc4ccc(C(=O)C(=O)O)cc4)ccc3COc3ccc(C(=O)C(=O)O)cc3)cc2)cc1 | 6.96 |  |  |  | 
5 | O=C(O)C(=O)c1ccc(OCc2ccc(COc3ccc(C(=O)C(=O)O)cc3)c(C(=O)Nc3ccc(Oc4ccccc4)cc3)c2)cc1 | 6.62 | < 2 |  |  | 
6 | CC(C)c1ccc(Oc2ccc(NC(=O)c3cc(COc4ccc(C(=O)C(=O)O)cc4)ccc3COc3ccc(C(=O)C(=O)O)cc3)cc2)cc1 | 6.10 |  |  |  | 
7 | O=C(O)C(=O)c1ccc(OCc2ccc(COc3ccc(C(=O)C(=O)O)cc3)c(C(=O)Nc3ccc(Oc4ccc(SC(F)(F)F)cc4)cc3)c2)cc1 | 7.30 |  | 5.80 | 5.40 | 4.28
8 | O=C(O)C(=O)c1ccc(OCc2ccc(COc3ccc(C(=O)C(=O)O)cc3)c(C(=O)Nc3ccc(Oc4cccc(F)c4)cc3)c2)cc1 | 6.66 |  |  |  | 
9 | CCCCCCc1ccc(Oc2ccc(NC(=O)c3cc(COc4ccc(C(=O)C(=O)O)cc4)ccc3COc3ccc(C(=O)C(=O)O)cc3)cc2)cc1 | 7.05 |  | 5.92 | 5.64 | 4.55
10 | Cc1ccccc1Oc1ccc(NC(=O)c2cc(COc3ccc(C(=O)C(=O)O)cc3)ccc2COc2ccc(C(=O)C(=O)O)cc2)cc1 | 6.64 |  |  |  | 
11 | O=C(O)C(=O)c1ccc(OCc2ccc(COc3ccc(C(=O)C(=O)O)cc3)c(C(=O)Nc3ccc(Oc4ccc(F)cc4F)cc3)c2)cc1 | 6.04 |  |  |  | 
12 | CCCCc1ccc(Oc2ccc(NC(=O)c3cc(COc4ccc(C(=O)C(=O)O)cc4)ccc3COc3ccc(C(=O)C(=O)O)cc3)cc2)cc1 | 6.70 |  |  |  | 
13 | COc1ccc(Oc2ccc(NC(=O)c3cc(COc4ccc(C(=O)C(=O)O)cc4)ccc3COc3ccc(C(=O)C(=O)O)cc3)cc2)cc1 | 5.96 |  |  |  | 
14 | O=C(O)C(=O)c1ccc(OCc2ccc(COc3ccc(C(=O)C(=O)O)cc3)c(C(=O)Nc3ccc(Oc4ccc(F)cc4)cc3)c2)cc1 | 6.96 |  |  |  | 
15 | O=C(O)C(=O)c1ccc(OCc2ccc(COc3ccc(C(=O)C(=O)O)cc3)c(C(=O)Nc3cccc(OCc4ccccc4)c3)c2)cc1 | 7.00 |  |  |  | 
16 | CCc1ccc(Oc2ccc(NC(=O)c3cc(COc4ccc(C(=O)C(=O)O)cc4)ccc3COc3ccc(C(=O)C(=O)O)cc3)cc2)cc1 | 7.15 |  | 6.31 | 5.46 | 4.28
17 | O=C(O)C(=O)c1ccc(OCc2ccc(COc3ccc(C(=O)C(=O)O)cc3)c(C(=O)Nc3ccc(Oc4ccc(-c5ccccc5)cc4)cc3)c2)cc1 | 7.52 |  | 6.66 | 5.19 | 4.68
